Results: ChEMBL document CHEMBL2177098, “Synthesis and evaluation of novel ¹⁸F labeled 2-pyridinylbenzoxazole and 2-pyridinylbenzothiazole derivatives as ligands for positron emission tomography (PET) imaging of β-amyloid plaques” (J Med Chem, 2012)
pKi: −log10 of the molar value.

Experiments:
[1] = Displacement of [125I]-IMPY from amyloid beta (1 to 42) fibrils after 2 hrs by gamma-counting analysis
How it was run: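 Competition binding with aggregated Aβ1-42 fibrils and [125I]IMPY (60000−100000 cpm/100 μL) in 0.05% BSA (1 mL total); inhibitors 10⁻⁴−10^−8.5 M in ethanol. Incubated 37 °C for 2 h, then GF/B vacuum filtration with PBS (0.02 M, pH 7.4) washes and γ counting. Three repeats; IC50 converted to Ki by Cheng−Prusoff.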

Brain = assay: Ratio of drug uptake in brain at 2 mins to drug uptake in brain at 60 mins in CD1 mouse at 10 uCi, iv; assay type: ADME, organism-based; settings: in vivo
How it was run: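 Normal male ICR mice (5 weeks, about 20 g) received the 18F-labelled tracer in saline, 370 KBq per 100 μL, by tail-vein injection. Five mice per time point were killed at 2, 10, 30 and 60 min. Organs were weighed and gamma-counted against diluted aliquots of the injected dose to give % dose/g. The ratio is brain uptake at 2 min over brain uptake at 60 min.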

pKi [1]: 8.54 | Ratio (Brain): 3.9
SMILES: CNc1ccc(/C=C/c2ccc(OCCOCCOCC[18F])nc2)cc1 [FLORBETAPIR F 18]
